ChEMBL document CHEMBL1240465, “Prenylflavonoids and prenyl/alkyl-phloroacetophenones: synthesis and antitumour biological evaluation” (Eur J Med Chem, 2010)

The compounds below were run on HL-60 (assay: Cytotoxicity against human HL60 cells after 72 hrs by XTT assay). Details: HL-60, 72 h.
Assay type: functional, cell-based
Procedure, shortened: (§1)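 Cells grown in DMEM (A549, HT-29, HeLa) or RPMI1640 (HL-60), both with 10% heat-inactivated fetal bovine serum, were exposed to compound across a concentration range for 72 h at 37 °C in humidified air/CO₂ (19/1), then read by XTT. Measurements were in triplicate. IC50 is the concentration giving 50% proliferation inhibition versus untreated controls, reported as mean ± S.D. of three independent determinations.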

Structure (SMILES) | IC50
CC(=O)c1c(O)cc(O)c(CC=C(C)C)c1O | 32 µM

Each compound was assayed on HeLa (assay: Cytotoxicity against human HeLa cells after 72 hrs by XTT assay). Details: not given.
Assay type: functional, cell-based
Procedure, shortened: as §1

Structure (SMILES) | IC50
CC(C)=CCC/C(C)=C/COc1cc2oc(-c3ccccc3)cc(=O)c2c(O)c1C/C=C(\C)CCC=C(C)C | 30 µM
C=C1CC[C@H]2C(C)(C)CCC[C@]2(C)[C@H]1CC/C(C)=C/Cc1c(O)cc(O)c2c(=O)c(O)c(-c3ccc(OC)cc3)oc12 | > 100 µM
CC(C)=CCC/C(C)=C/Cc1c(O)cc(O)c2c(=O)c(O)c(-c3ccc(O)cc3)oc12 | 30 µM
O=c1c(O)c(-c2ccc(O)cc2)oc2cc(O)cc(O)c12 [KAEMPFEROL] | > 100 µM
CC(C)=CCC/C(C)=C/Cc1c(O)cc2oc(-c3ccc(O)cc3)c(O)c(=O)c2c1O [MACARANGIN] | > 100 µM
CC(C)=CCC/C(C)=C/COc1c(C/C=C(\C)CCC=C(C)C)c(O)c2c(=O)cc(-c3ccccc3)oc2c1C/C=C(\C)CCC=C(C)C | 30 µM
COc1ccc(-c2oc3cc(O)cc(O)c3c(=O)c2O)cc1 [KAEMPFERIDE] | 23 µM
C=C1CC[C@H]2C(C)(C)CCC[C@]2(C)[C@H]1CC/C(C)=C/Cc1c(O)cc(O)c2c(=O)c(O)c(-c3ccc(O)cc3)oc12 | 30 µM
O=c1cc(-c2ccccc2)oc2cc(O)cc(O)c12 [CHRYSIN] | 29 µM
COc1ccc(-c2oc3cc(OC)cc(O)c3c(=O)c2OC)cc1 | 28 µM
CC(C)=CCC/C(C)=C/COc1c(-c2ccc(O)cc2)oc2cc(O)cc(O)c2c1=O | 23 µM
CC(C)=CCC/C(C)=C/COc1cc(O)c2c(=O)c(OC/C=C(\C)CCC=C(C)C)c(-c3ccc(O)cc3)oc2c1 | > 100 µM
C=C1CC[C@H]2C(C)(C)CCC[C@]2(C)[C@H]1CC/C(C)=C/COc1c(-c2ccc(O)cc2)oc2cc(O)cc(O)c2c1=O | 27 µM
COc1ccc(-c2oc3cc(O)cc(O)c3c(=O)c2OC)cc1 [ERMANIN] | 31 µM
C=C1CC[C@H]2C(C)(C)CCC[C@]2(C)[C@H]1CC/C(C)=C/COc1cc(O)c2c(=O)c(OC/C=C(\C)CC[C@H]3C(=C)CC[C@H]4C(C)(C)CCC[C@]34C)c(-c3ccc(OC)cc3)oc2c1 | > 100 µM
C=C1CC[C@H]2C(C)(C)CCC[C@]2(C)[C@H]1CC/C(C)=C/COc1cc(O)c2c(=O)c(O)c(-c3ccc(OC)cc3)oc2c1 | > 100 µM
C=C1CC[C@H]2C(C)(C)CCC[C@]2(C)[C@H]1CC/C(C)=C/COc1cc(O)c2c(=O)c(OC/C=C(\C)CC[C@H]3C(=C)CC[C@H]4C(C)(C)CCC[C@]34C)c(-c3ccc(O)cc3)oc2c1 | > 100 µM
CC(C)=CCC/C(C)=C/Cc1c(O)cc2oc(-c3ccccc3)cc(=O)c2c1O | 32 µM
C=C1CC[C@H]2C(C)(C)CCC[C@]2(C)[C@H]1CC/C(C)=C/COc1cc(O)c2c(=O)c(O)c(-c3ccc(O)cc3)oc2c1 | > 100 µM
COc1cccc2c1C(=O)c1c(O)c3c(c(O)c1C2=O)C[C@@](O)(C(=O)CO)C[C@@H]3O[C@H]1C[C@H](N)[C@H](O)[C@H](C)O1 [DOXORUBICIN] | 0.29 µM
CC(=O)c1c(O)cc(O)c(CC=C(C)C)c1O | 28 µM
C=C1CC[C@H]2C(C)(C)CCC[C@]2(C)[C@H]1CC/C(C)=C/COc1c(-c2ccc(OC)cc2)oc2cc(O)cc(O)c2c1=O | 30 µM
C=C1CC[C@H]2C(C)(C)CCC[C@]2(C)[C@H]1CC/C(C)=C/Cc1c(O)cc2oc(-c3ccc(O)cc3)c(O)c(=O)c2c1O [DENTICULAFLAVONOL] | > 100 µM

The compounds below were run on HT-29 (assay: Cytotoxicity against human HT-29 cells after 72 hrs by XTT assay). Details: HT-29, 72 h.
Assay type: functional, cell-based
Procedure, shortened: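 Cells grown in DMEM (A549, HT-29, HeLa) or RPMI1640 (HL-60), both with 10% heat-inactivated fetal bovine serum, were exposed to compound across a concentration range for 72 h at 37 °C in humidified air/CO₂ (19/1), then read by XTT. Measurements were in triplicate.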

Structure (SMILES) | IC50
CC(C)=CCC/C(C)=C/COc1cc2oc(-c3ccccc3)cc(=O)c2c(O)c1C/C=C(\C)CCC=C(C)C | 32 µM
C=C1CC[C@H]2C(C)(C)CCC[C@]2(C)[C@H]1CC/C(C)=C/Cc1c(O)cc(O)c2c(=O)c(O)c(-c3ccc(OC)cc3)oc12 | > 100 µM
CC(C)=CCC/C(C)=C/Cc1c(O)cc(O)c2c(=O)c(O)c(-c3ccc(O)cc3)oc12 | 30 µM
O=c1c(O)c(-c2ccc(O)cc2)oc2cc(O)cc(O)c12 [KAEMPFEROL] | > 100 µM
CC(C)=CCC/C(C)=C/Cc1c(O)cc2oc(-c3ccc(O)cc3)c(O)c(=O)c2c1O [MACARANGIN] | > 100 µM
CC(C)=CCC/C(C)=C/COc1c(C/C=C(\C)CCC=C(C)C)c(O)c2c(=O)cc(-c3ccccc3)oc2c1C/C=C(\C)CCC=C(C)C | 32 µM
COc1ccc(-c2oc3cc(O)cc(O)c3c(=O)c2O)cc1 [KAEMPFERIDE] | 32 µM
C=C1CC[C@H]2C(C)(C)CCC[C@]2(C)[C@H]1CC/C(C)=C/Cc1c(O)cc(O)c2c(=O)c(O)c(-c3ccc(O)cc3)oc12 | 29 µM
O=c1cc(-c2ccccc2)oc2cc(O)cc(O)c12 [CHRYSIN] | > 100 µM
COc1ccc(-c2oc3cc(OC)cc(O)c3c(=O)c2OC)cc1 | 26 µM
CC(C)=CCC/C(C)=C/COc1c(-c2ccc(O)cc2)oc2cc(O)cc(O)c2c1=O | 25 µM
CC(C)=CCC/C(C)=C/COc1cc(O)c2c(=O)c(OC/C=C(\C)CCC=C(C)C)c(-c3ccc(O)cc3)oc2c1 | 31 µM
C=C1CC[C@H]2C(C)(C)CCC[C@]2(C)[C@H]1CC/C(C)=C/COc1c(-c2ccc(O)cc2)oc2cc(O)cc(O)c2c1=O | 30 µM
COc1ccc(-c2oc3cc(O)cc(O)c3c(=O)c2OC)cc1 [ERMANIN] | 32 µM
C=C1CC[C@H]2C(C)(C)CCC[C@]2(C)[C@H]1CC/C(C)=C/COc1cc(O)c2c(=O)c(OC/C=C(\C)CC[C@H]3C(=C)CC[C@H]4C(C)(C)CCC[C@]34C)c(-c3ccc(OC)cc3)oc2c1 | > 100 µM
C=C1CC[C@H]2C(C)(C)CCC[C@]2(C)[C@H]1CC/C(C)=C/COc1cc(O)c2c(=O)c(O)c(-c3ccc(OC)cc3)oc2c1 | > 100 µM
C=C1CC[C@H]2C(C)(C)CCC[C@]2(C)[C@H]1CC/C(C)=C/COc1cc(O)c2c(=O)c(OC/C=C(\C)CC[C@H]3C(=C)CC[C@H]4C(C)(C)CCC[C@]34C)c(-c3ccc(O)cc3)oc2c1 | > 100 µM
CC(C)=CCC/C(C)=C/Cc1c(O)cc2oc(-c3ccccc3)cc(=O)c2c1O | 33 µM
C=C1CC[C@H]2C(C)(C)CCC[C@]2(C)[C@H]1CC/C(C)=C/COc1cc(O)c2c(=O)c(O)c(-c3ccc(O)cc3)oc2c1 | > 100 µM
CC(=O)c1c(O)cc(O)c(CC=C(C)C)c1O | 30 µM
C=C1CC[C@H]2C(C)(C)CCC[C@]2(C)[C@H]1CC/C(C)=C/COc1c(-c2ccc(OC)cc2)oc2cc(O)cc(O)c2c1=O | 32 µM
C=C1CC[C@H]2C(C)(C)CCC[C@]2(C)[C@H]1CC/C(C)=C/Cc1c(O)cc2oc(-c3ccc(O)cc3)c(O)c(=O)c2c1O [DENTICULAFLAVONOL] | > 100 µM

What follows are compounds tested on A549 (assay: Cytotoxicity against human A549 cells after 72 hrs by XTT assay). Details: A549, 72 h.
Assay type: functional, cell-based
Procedure, shortened: as §1

Structure (SMILES) | IC50
CC(C)=CCC/C(C)=C/COc1cc2oc(-c3ccccc3)cc(=O)c2c(O)c1C/C=C(\C)CCC=C(C)C | 32 µM
C=C1CC[C@H]2C(C)(C)CCC[C@]2(C)[C@H]1CC/C(C)=C/Cc1c(O)cc(O)c2c(=O)c(O)c(-c3ccc(OC)cc3)oc12 | > 100 µM
CC(C)=CCC/C(C)=C/Cc1c(O)cc(O)c2c(=O)c(O)c(-c3ccc(O)cc3)oc12 | 26 µM
O=c1c(O)c(-c2ccc(O)cc2)oc2cc(O)cc(O)c12 [KAEMPFEROL] | > 100 µM
CC(C)=CCC/C(C)=C/Cc1c(O)cc2oc(-c3ccc(O)cc3)c(O)c(=O)c2c1O [MACARANGIN] | > 100 µM
CC(C)=CCC/C(C)=C/COc1c(C/C=C(\C)CCC=C(C)C)c(O)c2c(=O)cc(-c3ccccc3)oc2c1C/C=C(\C)CCC=C(C)C | 29 µM
COc1ccc(-c2oc3cc(O)cc(O)c3c(=O)c2O)cc1 [KAEMPFERIDE] | 22 µM
C=C1CC[C@H]2C(C)(C)CCC[C@]2(C)[C@H]1CC/C(C)=C/Cc1c(O)cc(O)c2c(=O)c(O)c(-c3ccc(O)cc3)oc12 | 32 µM
O=c1cc(-c2ccccc2)oc2cc(O)cc(O)c12 [CHRYSIN] | > 100 µM
COc1ccc(-c2oc3cc(OC)cc(O)c3c(=O)c2OC)cc1 | 30 µM
CC(C)=CCC/C(C)=C/COc1c(-c2ccc(O)cc2)oc2cc(O)cc(O)c2c1=O | 27 µM
CC(C)=CCC/C(C)=C/COc1cc(O)c2c(=O)c(OC/C=C(\C)CCC=C(C)C)c(-c3ccc(O)cc3)oc2c1 | > 100 µM
C=C1CC[C@H]2C(C)(C)CCC[C@]2(C)[C@H]1CC/C(C)=C/COc1c(-c2ccc(O)cc2)oc2cc(O)cc(O)c2c1=O | 26 µM
COc1ccc(-c2oc3cc(O)cc(O)c3c(=O)c2OC)cc1 [ERMANIN] | 31 µM
C=C1CC[C@H]2C(C)(C)CCC[C@]2(C)[C@H]1CC/C(C)=C/COc1cc(O)c2c(=O)c(OC/C=C(\C)CC[C@H]3C(=C)CC[C@H]4C(C)(C)CCC[C@]34C)c(-c3ccc(OC)cc3)oc2c1 | > 100 µM
C=C1CC[C@H]2C(C)(C)CCC[C@]2(C)[C@H]1CC/C(C)=C/COc1cc(O)c2c(=O)c(O)c(-c3ccc(OC)cc3)oc2c1 | > 100 µM
C=C1CC[C@H]2C(C)(C)CCC[C@]2(C)[C@H]1CC/C(C)=C/COc1cc(O)c2c(=O)c(OC/C=C(\C)CC[C@H]3C(=C)CC[C@H]4C(C)(C)CCC[C@]34C)c(-c3ccc(O)cc3)oc2c1 | > 100 µM
CC(C)=CCC/C(C)=C/Cc1c(O)cc2oc(-c3ccccc3)cc(=O)c2c1O | 32 µM
C=C1CC[C@H]2C(C)(C)CCC[C@]2(C)[C@H]1CC/C(C)=C/COc1cc(O)c2c(=O)c(O)c(-c3ccc(O)cc3)oc2c1 | > 100 µM
COc1cccc2c1C(=O)c1c(O)c3c(c(O)c1C2=O)C[C@@](O)(C(=O)CO)C[C@@H]3O[C@H]1C[C@H](N)[C@H](O)[C@H](C)O1 [DOXORUBICIN] | 0.26 µM
CC(=O)c1c(O)cc(O)c(CC=C(C)C)c1O | 29 µM
C=C1CC[C@H]2C(C)(C)CCC[C@]2(C)[C@H]1CC/C(C)=C/COc1c(-c2ccc(OC)cc2)oc2cc(O)cc(O)c2c1=O | 30 µM
C=C1CC[C@H]2C(C)(C)CCC[C@]2(C)[C@H]1CC/C(C)=C/Cc1c(O)cc2oc(-c3ccc(O)cc3)c(O)c(=O)c2c1O [DENTICULAFLAVONOL] | > 100 µM
